Each structure is given as a SMILES string. Where only a bound is given, the exact number is not on record here.

Series [1] has as its target T1, 17-beta-hydroxysteroid dehydrogenase type 1 (Homo sapiens, UniProt P14061).
T1 sequence (P14061 whole entry): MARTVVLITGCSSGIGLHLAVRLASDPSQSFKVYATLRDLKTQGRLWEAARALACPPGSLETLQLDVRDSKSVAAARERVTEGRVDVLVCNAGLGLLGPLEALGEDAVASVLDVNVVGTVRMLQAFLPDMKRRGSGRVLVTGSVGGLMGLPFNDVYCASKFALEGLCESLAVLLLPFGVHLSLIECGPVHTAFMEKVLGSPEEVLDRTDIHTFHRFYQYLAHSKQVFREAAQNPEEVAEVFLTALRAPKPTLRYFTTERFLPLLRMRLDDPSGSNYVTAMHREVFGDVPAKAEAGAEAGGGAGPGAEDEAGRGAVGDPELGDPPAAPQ
The experiment in a line: Inhibition of human placenta 17beta-HSD1 cytosolic fraction using unlabeled, [2,4,6,7-3H]-estrone as substrate after 10 mins by HPLC analysis in presence of NADH.

The species named for a further series is Homo sapiens. The series can be described thus: Selectivity factor, ratio of IC50 for human placenta 17beta-HSD1 cytosolic fraction to IC50 for human placenta 17beta-HSD2 microsomal fraction. An outline of the steps: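 Selectivity factor is IC50(17β-HSD1, placental cytosolic, E1/NADH assay) divided by IC50(17β-HSD2, placental microsomal, E2/NAD⁺ assay). Both come from radiolabeled-substrate conversion assays at 37 °C with 500 nM substrate.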

Series [2] concerns the target T2, 17-beta-hydroxysteroid dehydrogenase type 2 (Homo sapiens, UniProt P37059).
T2 sequence (P37059 whole entry): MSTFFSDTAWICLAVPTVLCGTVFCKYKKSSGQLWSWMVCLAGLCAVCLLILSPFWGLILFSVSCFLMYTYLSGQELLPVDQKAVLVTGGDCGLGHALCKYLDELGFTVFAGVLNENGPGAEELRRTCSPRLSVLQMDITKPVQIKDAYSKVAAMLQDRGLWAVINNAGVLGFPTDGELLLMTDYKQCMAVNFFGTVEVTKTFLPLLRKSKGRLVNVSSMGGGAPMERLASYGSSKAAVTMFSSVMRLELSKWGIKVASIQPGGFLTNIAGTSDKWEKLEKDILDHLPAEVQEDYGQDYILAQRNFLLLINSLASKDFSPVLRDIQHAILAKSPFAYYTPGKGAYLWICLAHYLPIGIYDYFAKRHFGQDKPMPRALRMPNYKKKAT
The experiment in a line: Inhibition of 17beta-HSD2 (unknown origin).

The nature of series [3]: Partition coefficient, log P of the compound. It is filed as physicochemical. Particulars: octanol/water. An outline of the steps:
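Experimental log P was measured on a SiriusT3 instrument. Calculated log P came from the GALAS method, which predicts from structurally similar molecules with known experimental data.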

The target in series [4] is T3, 17-beta-hydroxysteroid dehydrogenase type 2 (Homo sapiens) (UniProt P37059).
T3 sequence (whole entry): T2 sequence (P37059 whole entry)
The series can be described thus: Inhibition of human placenta 17beta-HSD2 microsomal fraction using unlabeled, [2,4,6,7-3H]-estradiol as substrate at 1 uM after 20 mins by HPLC analysis in presence of NAD+ relative to control. An outline of the steps: (§1)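 17β-HSD2 came from the human placental microsomal pellet after fractional centrifugation at 1000, 10,000 and 150,000 g. It was incubated at 37 °C with NAD⁺ and inhibitor in 50 mM phosphate buffer with 20% glycerol, 1 mM EDTA and 1% DMSO final. Unlabeled plus [³H]-E2 (500 nM final) was added, and the reaction was stopped with HgCl₂ after 20 min. After ether extraction, radio-flow detection gave % conversion = E1/(E1+E2). At least three independent experiments were run.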

Series [5] deals with T2, 17-beta-hydroxysteroid dehydrogenase type 2. The experiment in a line: Inhibition of human placenta 17beta-HSD2 microsomal fraction using unlabeled, [2,4,6,7-3H]-estradiol as substrate after 20 mins by HPLC analysis in presence of NAD+. In a few lines:
as §1

Series [6] has as its target T4, 17-beta-hydroxysteroid dehydrogenase type 1 (Homo sapiens) (UniProt P14061).
T4 sequence (whole entry): T1 sequence (P14061 whole entry)
The experiment in a line: Inhibition of human placenta 17beta-HSD1 cytosolic fraction using unlabeled, [2,4,6,7-3H]-estrone as substrate at 1 uM after 10 mins by HPLC analysis in presence of NADH relative to control.

For the molecule `COc1cccc(-c2cccc(C(=O)N(C)c3cccc(OC)c3)c2)c1`, the IC50 – broadly, the concentration that gives 50% inhibition – in series [1] was above 60000 nM. The Ratio IC50 in the series listed under Homo sapiens was above 115.

Take `CN1C(=O)C[C@@H](c2ccccc2F)[C@@H]1[C@@H](O)c1cccc(-c2ccccc2)c1`: in series [2], the IC50 is 420 nM.

On to `CN(c1cccc(-c2cccc(O)c2)c1)S(=O)(=O)c1cccc(O)c1`, for which, in series [3], the logP – broadly, the decadic logarithm of the partition coefficient of the neutral form, usually between octanol and water – turned out to be 4.08. Besides, the figures for the IC50 in series [1] and in series [5] were 427 nM and 159 nM, respectively. The inhibition (in general, the relative decrease from the control value, in per cent) in series [4] was 88%; in series [6] it was 68%. Further, the Ratio IC50 in the series listed under Homo sapiens was 3.

Regarding `COc1ccc(-c2cccc(C(=O)N(C)Cc3cccc(OC)c3)c2)cc1`, in series [6], the inhibition is 3%.

`CN1C(=O)C[C@@H](c2ccccc2F)[C@@H]1[C@@H](O)c1ccc(-c2ccccc2)cc1` came in with an IC50 in series [2] of 1020 nM.

Regarding `CN(c1cccc(O)c1)S(=O)(=O)c1cccc(-c2cccc(O)c2)c1`, the logP in series [3] came to 4.34. The 50% inhibitory concentration (IC50) was found to be 1310 nM in series [1] and 540 nM in series [5]. Besides, the figures for the inhibition in series [4] and in series [6] were 68% and 42%, respectively. Further, the Ratio IC50 in the series filed under Homo sapiens turned out to be 2.

With `CN(c1ccc(-c2cccc(O)c2)cc1)S(=O)(=O)c1cccc(O)c1`, the logP in series [3] is 3.72. Also, the IC50 in series [1] worked out at 3280 nM; in series [5], 511 nM. Besides, the results for the inhibition in series [4] and in series [6] were 66% and 22%, respectively. Moreover, the Ratio IC50 in the series listed under Homo sapiens worked out at 6.
